Calls of active or inactive are those of the source.
What was measured:
[1] = molecular target: Hypoxia-inducible factor 1-alpha (Homo sapiens) (UniProt Q16665); test: Inhibition of HIF1alpha transcriptional activity in hypoxia-induced human HCCLM3 cells co-transfected with luciferase reporter plasmid containing five copies of HREs and pRL-SV40 plasmid encoding Renilla luciferase at 10 uM incubated with compound under normoxia for 1 hr followed by hypoxia induction and measured after 24 hrs by HRE-dependent dual luciferase reporter gene assay relative to control
Outline: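 LM3 cells co-transfected with firefly luciferase reporter carrying five HRE copies plus pRL-SV40 Renilla plasmid; after transfection treated and kept under hypoxia; firefly luminescence normalized to Renilla. Single-point inhibition rate at 10 μM; IC50 for selected compounds.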

[2] = molecular target: Hypoxia-inducible factor 1-alpha (Homo sapiens) (UniProt Q16665); test: (§1) Potency index, ratio of IC50 for 2-Methyl-N-phenethylthiazole-4-carboxamide to IC50 for test compound for inhibition of HIF1alpha transcriptional activity in hypoxia-induced human HCCLM3 cells incubated with compound under normoxia for 1 hr followed by hypoxia induction and measured after 24 hrs by HRE-dependent dual luciferase reporter gene assay
HCCLM3 = test: Inhibition of HIF1alpha accumulation in hypoxia-induced human HCCLM3 cells at 10 uM incubated with compound under normoxia for 1 hr followed by hypoxia induction and measured after 24 hrs by Western blot analysis; assay type: functional, cell-based
Outline: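 LM3 cells treated at 10 μM under hypoxia; HIF-1α protein by western blot, LW6 as reference.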

[3] = molecular target: Hypoxia-inducible factor 1-alpha (Homo sapiens) (UniProt Q16665); test: as §1, with “LW6” for “2-Methyl-N-phenethylthiazole-4-carboxamide”
[4] = Cytotoxicity against human HCCLM3 cells assessed as reduction in cell viability incubated for 48 hrs by MTT assay; assay type: cell-based
MDA-MB-231 [5] = test: Inhibition of HIF1alpha accumulation in hypoxia-induced human MDA-MB-231 cells incubated with compound under normoxia for 1 hr followed by hypoxia induction and measured after 24 hrs by Western blot analysis; assay type: functional, cell-based
Outline: (§2)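 MDA-MB-231, SKOV3 and HeLa cells exposed to hypoxia with compound at a range of concentrations; HIF-1α accumulation assessed by western blot.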

SK-OV-3 = test: Inhibition of HIF1alpha accumulation in hypoxia-induced human SKOV3 cells incubated with compound under normoxia for 1 hr followed by hypoxia induction and measured after 24 hrs by Western blot analysis; assay type: functional, cell-based; outline: as §2
HeLa = test: Inhibition of HIF1alpha accumulation in hypoxia-induced human HeLa cells incubated with compound under normoxia for 1 hr followed by hypoxia induction and measured after 24 hrs by Western blot analysis; assay type: functional, cell-based; outline: as §2
HUVEC [6] = test: Antiangiogenic activity in HUVEC assessed as reduction in VEGF mRNA expression incubated with compound under normoxia for 1 hr followed by hypoxia induction and measured after 24 hrs by real time-PCR analysis; assay type: functional, cell-based; conditions: Homo sapiens
Outline: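 HUVECs treated with 0.5 or 1 μM; VEGF mRNA by real-time PCR, normalized to GAPDH, compared with normoxia and untreated hypoxic controls; means ± SD of three independent experiments.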

HUVEC [7] = test: Antiangiogenic activity in HUVEC assessed as suppression of capillary-like tubule formation at 2 to 5 uM incubated under hypoxia for 12 hrs by inverted microscopic method; assay type: functional, cell-based; conditions: Homo sapiens
Outline: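 HUVECs seeded on matrigel-precoated wells under hypoxia, treated at 2 or 5 μM; capillary-like tubule branches photographed; representative of three independent experiments.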

HUVEC [8] = test: Antiangiogenic activity in HUVEC assessed as disruption in capillary-like tubule formation at 5 uM incubated under hypoxia for 12 hrs by inverted microscopic method; assay type: functional, Homo sapiens
Outline: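 HUVECs on matrigel-precoated wells, incubated under hypoxia with 5 μM compound; tubule branches photographed; three independent experiments.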

Danio rerio = species: Danio rerio; test: Antiangiogenic activity in […]/EGFP transgenic zebrafish embryo assessed as destruction of subintestinal vessel at 0.5 to 1 uM incubated for 24 hrs by confocal microscopic method; assay type: functional, organism-based
Outline: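 Transgenic zebrafish with GFP-labeled vascular endothelium; embryos selected, […], exposed 24 h to 0.5 or 1 μM (DMSO vehicle, n = 10; apatinib 0.5 μM reference); SIVs imaged by confocal microscopy and counted per field; means ± SD, three independent experiments.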

MDA-MB-231 [9] = test: Inhibition of cell migration in human MDA-MB-231 cells incubated with compound under normoxia for 1 hr followed by hypoxia induction and measured after 24 hrs by wound healing assay based inverted microscopic method; assay type: functional
Outline: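 Wound-healing: monolayer of MDA-MB-231 scratched, treated 2, 5, 10 μM or DMSO under normoxia 1 h then hypoxia 24 h; wound closure imaged; three independent experiments.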

MDA-MB-231 [10] = test: Inhibition of cell invasion in human MDA-MB-231 cells incubated with compound under normoxia for 1 hr followed by hypoxia induction and measured after 24 hrs by transwell assay/crystal violet staining based inverted microscopic method; assay type: functional
Outline: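 Transwell with MDA-MB-231 cells in upper chamber on matrigel-precoated inserts; 2, 5, 10 μM under normoxia 1 h then hypoxia 24 h; invaded cells stained with crystal violet and counted; three experiments, means ± SD.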

MDA-MB-231 [11] = test: Induction of E-cadherin protein expression in human MDA-MB-231 cells incubated with compound under normoxia for 1 hr followed by hypoxia induction and measured after 24 hrs by Western blot analysis; assay type: functional, cell-based
Outline: (§3)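 MDA-MB-231 cells given 2, 5 or 10 μM under normoxia 1 h, then hypoxia 24 h; E-cadherin, vimentin, MMP-2, MMP-9 by western blot, GAPDH loading control; three independent experiments.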

MDA-MB-231 [12] = test: Inhibition of vimentin protein expression in human MDA-MB-231 cells incubated with compound under normoxia for 1 hr followed by hypoxia induction and measured after 24 hrs by Western blot analysis; assay type: functional, cell-based; outline: as §3
MDA-MB-231 [13] = test: Downregulation of MMP2 protein expression in human MDA-MB-231 cells incubated with compound under normoxia for 1 hr followed by hypoxia induction and measured after 24 hrs by Western blot analysis; assay type: functional, cell-based; outline: as §3
MDA-MB-231 [14] = test: Downregulation of MMP9 protein expression in human MDA-MB-231 cells incubated with compound under normoxia for 1 hr followed by hypoxia induction and measured after 24 hrs by Western blot analysis; assay type: functional, cell-based; outline: as §3
MDA-MB-231 [15] = test: (§4) Antimetastatic activity against human MDA-MB-231 cells stable expressing luciferase xenografted in ip dosed BALB/c nude mouse assessed as reduction in lung colonization of tumor cells administered every 2 days for 3 weeks starting at 24 hrs post-trensfection and measured at 24 hrs after final dose by bioluminescent imaging assay; assay type: functional, organism-based
Outline: (§5)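 Luciferase-expressing MDA-MB-231 cells injected into tail vein of BALB/c nude mice; i.p. vehicle or 15 and 30 mg/kg starting 24 h later, every 2 days for 20 days; bioluminescence imaged 24 h after last dose; lungs examined by H&E histology; n = 4 per group, mean ± SD.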

MDA-MB-231 [16] = test: as §4, with “final doses” for “final dose”, “by H and E staining method” for “by bioluminescent imaging assay”; assay type: functional, organism-based; outline: as §5
[17] = Toxicity in BALB/c nude mouse xenografted with human MDA-MB-231 cells stable expressing luciferase assessed as change in body weight at 15 to 30 mg/kg, ip administered every 2 days for 3 weeks starting at 24 hrs post-trensfection; assay type: organism-based; conditions: in vivo
Outline: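 Tail-vein luciferase MDA-MB-231 lung-metastasis model in BALB/c nude mice; 15 or 30 mg/kg i.p. every 2 days for 20 days from 24 h post-injection; body weight recorded at study end.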

[18] = molecular target: Hypoxia-inducible factor 1-alpha (Homo sapiens) (UniProt Q16665); test: Induction of HIF1alpha (unknown origin) degradation
HUVEC [19] = test: Antiproliferative activity against HUVEC at 2 to 5 uM; assay type: cell-based; conditions: human
MDA-MB-231 [20] = test: Induction of apoptosis in human MDA-MB-231 cells at 2 to 10 uM incubated for 24 hrs; assay type: cell-based; conditions: mda-mb-231, 24 h
MDA-MB-231 [21] = test: Inhibition of cell growth in human MDA-MB-231 cells at 2 to 10 uM incubated for 24 hrs; assay type: cell-based; conditions: mda-mb-231, 24 h

Sequence of Hypoxia-inducible factor 1-alpha (Homo sapiens) (Q16665 whole entry, looked up): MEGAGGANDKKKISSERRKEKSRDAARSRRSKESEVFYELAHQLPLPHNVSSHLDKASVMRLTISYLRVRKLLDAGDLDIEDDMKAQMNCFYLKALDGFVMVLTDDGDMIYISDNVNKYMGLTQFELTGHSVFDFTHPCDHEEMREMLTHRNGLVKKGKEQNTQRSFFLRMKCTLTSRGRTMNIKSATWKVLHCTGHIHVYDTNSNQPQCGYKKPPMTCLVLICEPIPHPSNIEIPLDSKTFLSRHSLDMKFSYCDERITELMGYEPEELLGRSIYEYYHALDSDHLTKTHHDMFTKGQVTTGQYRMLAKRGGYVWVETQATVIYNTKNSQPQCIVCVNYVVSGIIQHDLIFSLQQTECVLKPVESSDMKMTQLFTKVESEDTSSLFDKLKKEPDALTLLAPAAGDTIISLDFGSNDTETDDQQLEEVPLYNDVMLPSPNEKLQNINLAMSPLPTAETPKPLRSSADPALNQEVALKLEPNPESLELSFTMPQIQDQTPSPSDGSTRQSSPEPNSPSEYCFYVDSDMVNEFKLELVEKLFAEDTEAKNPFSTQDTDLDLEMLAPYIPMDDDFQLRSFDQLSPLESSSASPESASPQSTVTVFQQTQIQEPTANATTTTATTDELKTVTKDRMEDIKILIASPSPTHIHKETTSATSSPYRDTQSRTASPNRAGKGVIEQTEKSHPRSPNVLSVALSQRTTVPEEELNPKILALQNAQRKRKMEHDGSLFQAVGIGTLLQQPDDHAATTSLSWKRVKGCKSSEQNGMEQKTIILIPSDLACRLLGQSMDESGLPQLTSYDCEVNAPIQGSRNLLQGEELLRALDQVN

COc1ccccc1-c1ccc(C(=O)NCCc2ccccc2F)nc1
10: Ratio IC50 [3]
Non-Toxic: Activity [17] | Activity (HUVEC [19]) | Activity (MDA-MB-231 [20]) | growth inhibition (GI) (MDA-MB-231 [21])
91.4 to 97.7%: inhibition [1]
active: HIF-1α accumulation inhibition (qualitative) (HCCLM3) | inhibition (MDA-MB-231 [5]) Dose-dependent effect | inhibition (SK-OV-3) Dose-dependent effect | inhibition (HeLa) Dose-dependent effect | Activity (HUVEC [6]) Dose-dependent effect | Activity (HUVEC [7]) | Activity (Danio rerio) | inhibition (MDA-MB-231 [9]) Dose-dependent effect | inhibition (MDA-MB-231 [10]) Dose-dependent effect | Activity (MDA-MB-231 [11]) Dose-dependent effect | inhibition (MDA-MB-231 [12]) Dose-dependent effect | inhibition (MDA-MB-231 [13]) Dose-dependent effect | inhibition (MDA-MB-231 [14]) Dose-dependent effect | Activity (MDA-MB-231 [15]) Dose-dependent effect | Activity (MDA-MB-231 [16]) Dose-dependent effect | Activity [18]
> 50 µM: CC50 at 48 h [4]
170: Ratio IC50 [2]
100%: Activity (HUVEC [8])

Reference: ChEMBL document CHEMBL4354811, “Discovery of Novel Aryl Carboxamide Derivatives as Hypoxia-Inducible Factor 1α Signaling Inhibitors with Potent Activities of Anticancer Metastasis” (J Med Chem, 2019)
